What is called inhibition is the change of the read-out against control, counted positive when it falls.

What all share (format): cell-based
Experiment [1] has as its target 5'-AMP-activated protein kinase catalytic subunit alpha-1 (Homo sapiens) (UniProt Q13131). Nature of the experiment: Inhibition of AMPKa1 in human SKCO1 cells at 1 uM after 4 hrs using biotin labeled DLKPENVLLDAHMNAK probe by mass-spectrometric analysis relative to control. The method in brief:
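Live SK-CO-1 cells were treated 4 h with compound at 1 μM or DMSO, then lysed. Lysates were labeled with a lysine-reactive ATP/ADP-biotin probe and analysed by mass spectrometry. Percent inhibition is the loss of probe-dependent recovery of the kinase peptide relative to DMSO.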

In experiment [2] the target is Cyclin-dependent kinase 1 (Homo sapiens) (UniProt P06493). Put plainly: Inhibition of CDC2 in human SKCO1 cells at 1 uM after 4 hrs using biotin labeled DLKPQNLLIDDK probe by mass-spectrometric analysis relative to control.
Experiment [3] deals with Cyclin-dependent kinase 7 (Homo sapiens) (UniProt P50613). Put plainly: Inhibition of CDK7 in human SKCO1 cells at 1 uM after 4 hrs using biotin labeled DLKPNNLLLDENGVLK probe by mass-spectrometric analysis relative to control.
Chain of Cyclin-dependent kinase 7 (Homo sapiens) (P50613 whole entry): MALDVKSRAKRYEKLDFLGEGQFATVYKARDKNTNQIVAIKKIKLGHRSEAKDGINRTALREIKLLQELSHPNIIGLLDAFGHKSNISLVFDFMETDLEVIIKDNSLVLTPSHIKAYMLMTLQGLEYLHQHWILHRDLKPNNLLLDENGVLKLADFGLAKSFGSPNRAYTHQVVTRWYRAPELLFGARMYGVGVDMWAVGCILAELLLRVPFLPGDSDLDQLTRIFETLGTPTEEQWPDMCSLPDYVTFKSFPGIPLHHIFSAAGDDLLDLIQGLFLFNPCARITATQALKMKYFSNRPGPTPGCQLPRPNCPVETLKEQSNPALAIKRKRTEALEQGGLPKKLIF
The target in experiment [4] is Epidermal growth factor receptor (Homo sapiens) (UniProt P00533). Put plainly: Inhibition of EGFR in human SKCO1 cells at 1 uM after 4 hrs using biotin labeled IPVAIKELR probe by mass-spectrometric analysis relative to control.
The target of experiment [5] is Tyrosine-protein kinase Yes (Homo sapiens) (UniProt P07947). Put plainly: Inhibition of YES in human SKCO1 cells at 1 uM after 4 hrs using biotin labeled QGAKFPIKWTAPEAALYGR probe by mass-spectrometric analysis relative to control.
For experiment [6], the target named is Glycogen synthase kinase-3 beta (Homo sapiens) (UniProt P49841). Nature of the experiment: Inhibition of GSK3B in human SKCO1 cells at 1 uM after 4 hrs using biotin labeled DIKPQNLLLDPDTAVLK probe by mass-spectrometric analysis relative to control.
Chain of Glycogen synthase kinase-3 beta (Homo sapiens) (P49841 whole entry, looked up): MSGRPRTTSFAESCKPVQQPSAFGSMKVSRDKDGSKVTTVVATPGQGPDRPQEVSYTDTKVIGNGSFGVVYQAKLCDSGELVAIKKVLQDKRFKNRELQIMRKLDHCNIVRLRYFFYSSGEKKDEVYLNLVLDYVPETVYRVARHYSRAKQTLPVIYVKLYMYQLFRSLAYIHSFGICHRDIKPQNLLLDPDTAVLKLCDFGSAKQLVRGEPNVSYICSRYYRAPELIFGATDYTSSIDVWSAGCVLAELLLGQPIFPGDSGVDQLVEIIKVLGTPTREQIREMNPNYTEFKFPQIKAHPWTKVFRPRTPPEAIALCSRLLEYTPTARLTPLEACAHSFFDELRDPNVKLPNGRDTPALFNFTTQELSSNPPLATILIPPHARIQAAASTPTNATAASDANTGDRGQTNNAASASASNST
Experiment [7] deals with Tyrosine-protein kinase Lyn (Homo sapiens) (UniProt P07948). Nature of the experiment: Inhibition of LYN in human SKCO1 cells at 1 uM after 4 hrs using biotin labeled VAVKTLKPGTMSVQAFLEEANLMK probe by mass-spectrometric analysis relative to control.
For experiment [8], the target named is T1, Serine/threonine-protein kinase 4 (Homo sapiens) (UniProt Q13043).
T1 sequence (whole entry): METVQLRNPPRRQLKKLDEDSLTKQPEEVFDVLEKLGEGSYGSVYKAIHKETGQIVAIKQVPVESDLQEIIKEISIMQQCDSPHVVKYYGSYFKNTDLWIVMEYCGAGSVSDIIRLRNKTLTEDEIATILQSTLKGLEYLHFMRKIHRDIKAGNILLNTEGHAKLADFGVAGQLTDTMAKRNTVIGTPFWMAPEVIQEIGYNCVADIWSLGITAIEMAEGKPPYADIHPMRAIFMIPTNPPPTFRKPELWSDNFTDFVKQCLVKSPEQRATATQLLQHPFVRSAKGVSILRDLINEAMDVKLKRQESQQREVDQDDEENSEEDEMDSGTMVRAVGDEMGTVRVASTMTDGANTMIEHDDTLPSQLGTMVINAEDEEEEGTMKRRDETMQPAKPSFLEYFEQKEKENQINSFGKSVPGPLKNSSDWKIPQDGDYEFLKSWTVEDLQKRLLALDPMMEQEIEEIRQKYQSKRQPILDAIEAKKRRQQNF
Nature of the experiment: Inhibition of MST1 in human SKCO1 cells at 1 uM after 4 hrs using biotin labeled ETGQIVAIKQVPVESDLQEIIK probe by mass-spectrometric analysis relative to control. The method in brief:
(§1)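 Live SK-CO-1 cells exposed to compound at 1 μM or DMSO for 4 h (KiNativ). Lysates then labeled with lysine-reactive ATP/ADP-biotin probe, and probe-labeled kinase peptides quantified by mass spectrometry. Percent inhibition of probe-dependent recovery calculated relative to DMSO-treated cells.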

Experiment [9] addresses Ribosomal protein S6 kinase beta-2 (Homo sapiens) (UniProt Q9UBS0). Put plainly: Inhibition of p70S6Kb in human SKCO1 cells at 1 uM after 4 hrs using biotin labeled DLKPENIMLSSQGHIK probe by mass-spectrometric analysis relative to control. The method in brief:
as §1

Experiment [10] deals with Serine/threonine-protein kinase PAK 2 (Homo sapiens) (UniProt Q13177). Put plainly: Inhibition of PAK2 in human SKCO1 cells at 1 uM after 4 hrs using biotin labeled IGQGASGTVFTATDVALGQEVAIKQINLQK probe by mass-spectrometric analysis relative to control. The method in brief:
as §1

For experiment [11], the target named is Cyclin-dependent kinase 18 (Homo sapiens) (UniProt Q07002). Nature of the experiment: Inhibition of PCTAIRE3 in human SKCO1 cells at 1 uM after 4 hrs using biotin labeled SKLTENLVALKEIR probe by mass-spectrometric analysis relative to control. The method in brief: as §1
Chain of Cyclin-dependent kinase 18 (Homo sapiens) (Q07002 whole entry): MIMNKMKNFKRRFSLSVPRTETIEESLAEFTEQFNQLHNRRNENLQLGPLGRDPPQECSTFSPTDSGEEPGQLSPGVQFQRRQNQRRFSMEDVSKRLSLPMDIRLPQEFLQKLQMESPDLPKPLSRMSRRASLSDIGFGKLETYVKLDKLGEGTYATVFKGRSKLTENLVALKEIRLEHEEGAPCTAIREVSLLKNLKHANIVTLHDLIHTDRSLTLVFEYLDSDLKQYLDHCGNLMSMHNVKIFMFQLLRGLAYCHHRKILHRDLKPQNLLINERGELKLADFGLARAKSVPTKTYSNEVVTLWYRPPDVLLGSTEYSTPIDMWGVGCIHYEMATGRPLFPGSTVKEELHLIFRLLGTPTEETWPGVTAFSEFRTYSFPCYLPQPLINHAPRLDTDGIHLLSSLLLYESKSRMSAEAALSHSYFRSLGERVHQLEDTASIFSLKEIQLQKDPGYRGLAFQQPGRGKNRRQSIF
The target of experiment [12] is 1-phosphatidylinositol 3-phosphate 5-kinase (Homo sapiens) (UniProt Q9Y2I7). Nature of the experiment: Inhibition of PIP5K3 in human SKCO1 cells at 1 uM after 4 hrs using biotin labeled GGKSGAAFYATEDDRFILK probe by mass-spectrometric analysis relative to control. Put shortly:
as §1

Experiment [13] addresses Serine/threonine-protein kinase PRP4 homolog (Homo sapiens) (UniProt Q13523). Nature of the experiment: Inhibition of PRP4 in human SKCO1 cells at 1 uM after 4 hrs using biotin labeled CNILHADIKPDNILVNESK probe by mass-spectrometric analysis relative to control. The method in brief:
as §1

Experiment [14] concerns the target T2, Non-receptor tyrosine-protein kinase TNK1 (Homo sapiens) (UniProt Q13470).
T2 sequence (whole entry): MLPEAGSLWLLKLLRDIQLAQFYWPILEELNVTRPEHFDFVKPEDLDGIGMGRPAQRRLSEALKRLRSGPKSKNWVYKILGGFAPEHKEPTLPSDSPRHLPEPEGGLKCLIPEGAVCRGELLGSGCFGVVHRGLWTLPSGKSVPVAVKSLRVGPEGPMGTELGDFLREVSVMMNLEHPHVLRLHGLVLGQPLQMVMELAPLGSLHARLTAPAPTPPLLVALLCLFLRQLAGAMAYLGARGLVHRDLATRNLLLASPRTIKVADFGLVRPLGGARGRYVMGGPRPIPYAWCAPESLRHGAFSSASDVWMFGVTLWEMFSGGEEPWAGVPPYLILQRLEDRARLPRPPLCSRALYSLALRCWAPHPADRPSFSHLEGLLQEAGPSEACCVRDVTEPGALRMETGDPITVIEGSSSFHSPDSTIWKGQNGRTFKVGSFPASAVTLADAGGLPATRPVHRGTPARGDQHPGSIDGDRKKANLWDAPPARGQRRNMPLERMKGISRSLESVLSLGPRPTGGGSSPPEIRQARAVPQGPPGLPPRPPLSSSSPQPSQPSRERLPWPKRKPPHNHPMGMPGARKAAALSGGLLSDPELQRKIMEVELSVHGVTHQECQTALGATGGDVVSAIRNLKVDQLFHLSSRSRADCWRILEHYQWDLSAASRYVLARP
Nature of the experiment: Inhibition of TNK1 in human SKCO1 cells at 1 uM after 4 hrs using biotin labeled SVPVAVKSLR probe by mass-spectrometric analysis relative to control. Put shortly: as §1

Experiment [15] has as its target Serine/threonine-protein kinase 32C (Homo sapiens) (UniProt Q86UX6). Nature of the experiment: Inhibition of YANK3 in human SKCO1 cells at 1 uM after 4 hrs using biotin labeled DVKPDNILLDER probe by mass-spectrometric analysis relative to control. Put shortly:
as §1

Chain of Serine/threonine-protein kinase PAK 2 (Homo sapiens) (Q13177 whole entry): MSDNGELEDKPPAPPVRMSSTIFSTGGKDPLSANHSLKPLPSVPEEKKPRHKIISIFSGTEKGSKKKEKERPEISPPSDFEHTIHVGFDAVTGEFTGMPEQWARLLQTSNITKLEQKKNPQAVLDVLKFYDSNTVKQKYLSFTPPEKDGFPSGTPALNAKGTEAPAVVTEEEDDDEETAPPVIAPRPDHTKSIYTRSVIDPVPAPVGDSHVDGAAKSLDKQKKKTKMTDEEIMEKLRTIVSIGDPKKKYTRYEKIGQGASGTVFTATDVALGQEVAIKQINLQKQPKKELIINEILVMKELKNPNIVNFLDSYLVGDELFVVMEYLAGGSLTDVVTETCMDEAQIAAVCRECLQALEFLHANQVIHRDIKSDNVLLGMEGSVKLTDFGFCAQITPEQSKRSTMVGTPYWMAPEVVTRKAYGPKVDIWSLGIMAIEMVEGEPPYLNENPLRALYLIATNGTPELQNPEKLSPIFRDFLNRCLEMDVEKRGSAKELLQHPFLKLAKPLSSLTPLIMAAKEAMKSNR
Chain of Serine/threonine-protein kinase 32C (Homo sapiens) (Q86UX6 whole entry): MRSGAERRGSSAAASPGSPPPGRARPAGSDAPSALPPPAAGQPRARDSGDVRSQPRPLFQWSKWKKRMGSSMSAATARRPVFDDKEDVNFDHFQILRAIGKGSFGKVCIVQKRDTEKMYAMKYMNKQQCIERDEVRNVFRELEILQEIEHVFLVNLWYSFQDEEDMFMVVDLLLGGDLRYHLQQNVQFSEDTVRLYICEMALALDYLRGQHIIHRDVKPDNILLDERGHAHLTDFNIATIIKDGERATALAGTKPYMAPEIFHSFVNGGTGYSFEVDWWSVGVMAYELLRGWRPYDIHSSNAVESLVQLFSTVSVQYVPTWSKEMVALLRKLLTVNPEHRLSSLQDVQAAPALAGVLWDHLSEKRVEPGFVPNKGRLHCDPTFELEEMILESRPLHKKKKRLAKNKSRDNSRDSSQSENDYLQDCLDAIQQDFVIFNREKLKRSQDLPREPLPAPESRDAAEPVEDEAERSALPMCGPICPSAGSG
Chain of 1-phosphatidylinositol 3-phosphate 5-kinase (Homo sapiens) (Q9Y2I7 whole entry): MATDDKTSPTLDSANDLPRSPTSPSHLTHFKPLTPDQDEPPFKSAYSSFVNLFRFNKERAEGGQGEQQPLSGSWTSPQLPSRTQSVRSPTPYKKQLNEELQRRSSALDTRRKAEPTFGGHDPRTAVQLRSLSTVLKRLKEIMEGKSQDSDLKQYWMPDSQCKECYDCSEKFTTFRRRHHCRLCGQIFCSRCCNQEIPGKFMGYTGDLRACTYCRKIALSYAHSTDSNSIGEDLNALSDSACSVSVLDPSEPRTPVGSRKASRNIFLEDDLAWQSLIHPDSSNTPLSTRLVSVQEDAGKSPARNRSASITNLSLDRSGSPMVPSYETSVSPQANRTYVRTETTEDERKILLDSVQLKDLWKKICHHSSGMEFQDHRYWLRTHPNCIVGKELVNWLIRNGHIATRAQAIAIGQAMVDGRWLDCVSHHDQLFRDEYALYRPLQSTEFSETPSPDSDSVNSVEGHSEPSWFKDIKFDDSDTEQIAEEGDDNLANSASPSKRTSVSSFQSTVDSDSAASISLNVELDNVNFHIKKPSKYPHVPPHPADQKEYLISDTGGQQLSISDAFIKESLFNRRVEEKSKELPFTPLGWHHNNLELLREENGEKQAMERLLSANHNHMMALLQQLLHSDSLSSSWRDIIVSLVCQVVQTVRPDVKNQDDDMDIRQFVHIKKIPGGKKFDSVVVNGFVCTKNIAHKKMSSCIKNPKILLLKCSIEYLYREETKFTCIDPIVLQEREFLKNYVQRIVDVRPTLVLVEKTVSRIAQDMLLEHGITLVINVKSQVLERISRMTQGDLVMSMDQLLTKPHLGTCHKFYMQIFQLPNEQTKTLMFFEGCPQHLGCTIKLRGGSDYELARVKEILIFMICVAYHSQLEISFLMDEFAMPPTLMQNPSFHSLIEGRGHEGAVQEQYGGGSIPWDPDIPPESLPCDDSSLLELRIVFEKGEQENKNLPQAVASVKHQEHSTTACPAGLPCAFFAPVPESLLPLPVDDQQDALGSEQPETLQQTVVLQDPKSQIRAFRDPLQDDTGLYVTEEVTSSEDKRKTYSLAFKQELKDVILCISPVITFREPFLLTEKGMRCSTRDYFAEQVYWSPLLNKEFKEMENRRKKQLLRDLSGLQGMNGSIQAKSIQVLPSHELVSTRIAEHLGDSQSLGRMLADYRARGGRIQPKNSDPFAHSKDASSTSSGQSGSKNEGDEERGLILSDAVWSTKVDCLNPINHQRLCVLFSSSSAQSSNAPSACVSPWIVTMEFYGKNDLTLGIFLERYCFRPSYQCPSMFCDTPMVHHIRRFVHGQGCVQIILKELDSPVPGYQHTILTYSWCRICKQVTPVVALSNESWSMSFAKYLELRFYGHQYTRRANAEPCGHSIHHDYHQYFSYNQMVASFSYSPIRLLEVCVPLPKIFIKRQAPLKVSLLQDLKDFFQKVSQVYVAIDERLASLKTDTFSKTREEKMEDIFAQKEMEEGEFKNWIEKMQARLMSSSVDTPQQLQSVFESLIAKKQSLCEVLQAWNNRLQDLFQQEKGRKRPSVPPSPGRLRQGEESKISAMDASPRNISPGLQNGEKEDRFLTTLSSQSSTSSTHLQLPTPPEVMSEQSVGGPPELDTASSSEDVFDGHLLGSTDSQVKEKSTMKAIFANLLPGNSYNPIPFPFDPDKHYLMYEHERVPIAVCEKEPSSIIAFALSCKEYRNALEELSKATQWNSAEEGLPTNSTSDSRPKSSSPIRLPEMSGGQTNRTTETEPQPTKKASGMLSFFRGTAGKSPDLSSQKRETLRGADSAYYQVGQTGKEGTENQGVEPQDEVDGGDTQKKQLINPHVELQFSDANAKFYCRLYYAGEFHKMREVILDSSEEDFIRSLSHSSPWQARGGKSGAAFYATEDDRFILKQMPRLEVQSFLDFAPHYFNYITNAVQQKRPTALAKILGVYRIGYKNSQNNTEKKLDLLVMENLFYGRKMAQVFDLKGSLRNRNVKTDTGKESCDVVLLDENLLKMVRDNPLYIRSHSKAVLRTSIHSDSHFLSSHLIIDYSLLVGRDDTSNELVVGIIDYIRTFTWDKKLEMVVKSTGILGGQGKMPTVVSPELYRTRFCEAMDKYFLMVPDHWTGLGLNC
Chain of 5'-AMP-activated protein kinase catalytic subunit alpha-1 (Homo sapiens) (Q13131 whole entry, looked up): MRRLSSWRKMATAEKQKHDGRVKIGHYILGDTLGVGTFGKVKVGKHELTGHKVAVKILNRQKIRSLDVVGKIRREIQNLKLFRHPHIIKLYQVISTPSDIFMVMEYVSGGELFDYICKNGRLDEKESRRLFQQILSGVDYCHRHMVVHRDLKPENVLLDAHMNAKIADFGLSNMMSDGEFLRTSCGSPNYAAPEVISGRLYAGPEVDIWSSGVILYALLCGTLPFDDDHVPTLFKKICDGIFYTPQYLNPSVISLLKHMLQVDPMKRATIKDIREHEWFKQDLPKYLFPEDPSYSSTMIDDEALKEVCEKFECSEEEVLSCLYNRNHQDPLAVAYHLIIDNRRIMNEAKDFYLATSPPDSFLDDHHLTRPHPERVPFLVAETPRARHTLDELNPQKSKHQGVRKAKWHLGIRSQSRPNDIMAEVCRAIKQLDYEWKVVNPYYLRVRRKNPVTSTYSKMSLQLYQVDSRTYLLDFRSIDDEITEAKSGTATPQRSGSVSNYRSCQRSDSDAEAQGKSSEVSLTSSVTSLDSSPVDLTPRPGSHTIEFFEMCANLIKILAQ

For `C=CC(=O)Nc1ccccc1Oc1nc(Nc2cnn(CCOC)c2)ncc1Cl`, the inhibition was 0.2% in experiment [1]; 33.1% in experiment [2]; 9.5% in experiment [3]; 17.1% in experiment [4]; -0.9% in experiment [5]; 17% in experiment [6]. Besides, the inhibition in experiment [7] is 2.8%; in experiment [8] it was -0.9%; in experiment [9] it was -1.5%; in [10] it was 3%; in experiment [11] it was 21.9%; in experiment [12], 54.1%. For the same compound, the values for the inhibition in [13], in experiment [14] and in experiment [15] were 18.7%, 48.3% and 9.3%, respectively.

With `COc1cc(O)c2c(c1)/C=C/C[C@H](O)[C@H](O)C(=O)/C=C\C[C@H](C)OC2=O`, the inhibition in experiment [1] is 33.6%; in experiment [2] it was 46.6%; in experiment [3], -3.7%; in experiment [4] it was 6.2%; in experiment [5], 8.5%; in experiment [6], 3%. Moreover, the inhibition in [7] was -5.1%; in experiment [8], -4.7%; in experiment [9], 54.6%; in experiment [10], -3.9%; in experiment [11], 21.2%; in experiment [12], 64.9%. In addition, the values for the inhibition in [13], in [14] and in experiment [15] were 15.4%, 13.9% and -1.6%, respectively.

`C=CC(=O)Nc1ccccc1Nc1nc(Nc2ccc(N3CCN(C)CC3)cc2)ncc1Cl`: the inhibition in experiment [1] is 76%; in experiment [2] it was 47.7%; in [3] it was 31.5%; in experiment [4] it was 46.2%; in [5], 50.5%; in experiment [6], -6.6%. For the same compound, the inhibition in experiment [7] is 16.5%; in [8], -6.4%; in experiment [9], 3.3%; in [10], -8.6%; in experiment [11] it was 3.7%; in [12], 61.5%. For the same compound, the figures for the inhibition in experiment [13], in experiment [14] and in experiment [15] were 32.7%, 98.3% and -0.3%, respectively.

Source of the values: ChEMBL document CHEMBL4118021, “Studies of TAK1-centered polypharmacology with novel covalent TAK1 inhibitors” (Bioorg Med Chem, 2017).
